HNF4A DNA FP: change in binding of human HNF4A to DNA, primary screen, biochemical, fluorescence polarization, FITC-DNA; Hepatocyte nuclear factor 4-alpha (Homo sapiens), P41235; 1 h; activity change, % at 10 µM; 0.3% of 360,000 active; AID 1224865, 2016; in the data active = activity change above about 30%, passing the limit was not always enough
TPT1 inhibitor: Candida albicans TPT1 enzyme inhibitors, primary screen, biochemical, fluorescence polarization. recombinant caTPT1, FP RNA substrate dephosphorylation. inhibition, % at 5 µM. 0.81% of 300,000 active. AID 1962, 2009;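 active = inhibition above the mean of all tested compounds plus 3 SD, set per screening campaign, cut at about 24% in these data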
Rpn11 block: Rpn11 (PSMD14) deubiquitinase inhibitors, primary screen, biochemical, fluorescence polarization, uHTS; 26S proteasome non-ATPase regulatory subunit 14 (Homo sapiens), O00487; human 26S proteasome, Ub4-pepOG fluorescence polarization; 20S core pre-blocked with epoxomicin; inhibition, % at 20 µM; 0.59% of 360,000 active; AID 588493, 2011;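 active = inhibition at 20 µM, scaled to each plate's controls, above about 33%, limit read from the data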
Target sequence (O00487 whole entry, looked up): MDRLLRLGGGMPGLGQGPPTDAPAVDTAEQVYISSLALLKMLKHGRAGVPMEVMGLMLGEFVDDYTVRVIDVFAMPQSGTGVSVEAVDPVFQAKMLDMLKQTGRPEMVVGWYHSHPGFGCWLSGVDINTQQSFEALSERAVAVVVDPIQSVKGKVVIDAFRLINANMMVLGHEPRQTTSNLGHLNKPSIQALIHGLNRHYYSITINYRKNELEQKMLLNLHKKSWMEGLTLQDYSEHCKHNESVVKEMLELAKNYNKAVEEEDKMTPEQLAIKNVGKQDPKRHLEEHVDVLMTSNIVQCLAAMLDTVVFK
Myeloid diff MLP: induction of myeloid progenitor differentiation, primary screen, cell-based, flow cytometry, MLPCN library; AID 624256, 2012; 1% of 360,000 active; calls only at 10 µM; ER-HoxA9 myeloid progenitors, lysozyme-GFP differentiation;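 active = normalized GFP-positive differentiation at or above the plate's own cutoff, the solvent-only control mean plus 3 SD; inconclusive = no clear call, values can overlap the other calls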;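 also: cells exposed to compound for four days before flow analysis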
CSN deneddyl inh: inhibitors of CSN-mediated cullin deneddylation, primary screen, biochemical, fluorescence polarization, uHTS. 0.38% of 360,000 active. AID 651999, 2013. inhibition, % at 12.5 µM. Purified CSN, SCF-Nedd8-OG deneddylation;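 active = pattern-corrected inhibition above about 35%, with an unprinted fluorescence ratio check between 0.5 and 1.5, limit read from the data, passing the limit was not always enough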
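Assay system: Purified human Csn5 enzyme expressed in HEK293T cells | Amount: Enzyme 0.24 nM | Measured by: Fluorescence polarization readout | Medium: Tris/NaCl/DTT buffer, pH 7.5 | Compound dosing: One concentration, 12.5 µM, 0.25% DMSO | Times: 90 min incubation of compound, enzyme and substrate at room temperature | Control set: no-enzyme wells high, enzyme-with-substrate wells low | Read-out: % inhibition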
Numbers stand for hits; 0 = inactive; ? = inconclusive; - = no result shown; + = active, no number. The list is not random: actives were taken first. Their share in the collection is about 2.3%.

SMILES	HNF4A DNA FP	TPT1 inhibitor	Rpn11 block	Myeloid diff MLP	CSN deneddyl inh
COc1ccc(OC)c(C(=O)Nc2c(O)ccc3ccccc23)c1	0	0	0	0	0
CC12C=CC3(O1)C(C(=O)N(c1cccnc1)C3C(=O)NC1CCCCC1)C2C(=O)Nc1ccccc1 (stereo unspecified)	0	0	0	0	0
CC(=O)c1sc2nsc(SCCN3CCCCC3)c2c1N	0	0	0	0	0
CC(NC(=O)COC(=O)CNS(=O)(=O)/C=C/c1ccccc1)c1ccccc1 (stereo unspecified)	0	-	0	0	0
COc1ccccc1CNC(=O)[C@@H](NC(=O)C1CCN(C(=O)[C@@H]2CCCN2C(=O)OC(C)(C)C)CC1)C(C)C	0	0	0	0	0
COCCCNc1c2c3c(cccc3[nH]c1=O)C(=O)c1ccccc1-2	0	0	0	+	0
CCc1ccc2c(c1)cc(CN(C(=S)Nc1ccccc1)C1CC1)c1nnnn12	0	0	0	0	0
Cn1c(=O)[nH]c(=O)c2c1nc(Br)n2CCCO	0	0	0	+	0
CC(Sc1nnc(NCc2ccccc2)s1)C(=O)Nc1ccc2c(c1)C(=O)c1ccccc1C2=O (stereo unspecified)	0	0	0	0	0
CC(Cc1c[nH]c2ccccc12)NC(=O)OCCCl (stereo unspecified)	0	0	0	+	0
CCc1ccc(/C(C)=N/NC(=O)CNC(=O)/C=C/c2ccco2)cc1	0	0	-	0	38
CNc1cncc(-c2ccc(OC)cc2)n1	0	-	0	0	0
O=c1c2c(nc3cc(-c4ccc(Cl)cc4)[nH]n13)CCS2	0	0	0	0	41
Cc1ccc(C)c2nc3sc(C(=O)N4CCCc5ccccc54)c(N)c3cc12	56	0	0	+	0
O=C(NCc1cc(C(F)(F)F)ccc1Cl)c1cccc2c1C(=O)c1ccc(N3CCC(Cc4ccccc4)CC3)cc1S2(=O)=O	0	-	0	+	0
Cc1c(C(=O)NCc2ccc(Cl)c(Cl)c2)sc(=O)n1Cc1ccc(C(=O)N(C)C)cc1	0	-	0	0	0
Cc1ccc(/C=C2\SC(=S)N(CCCC(=O)N3CCOCC3)C2=O)cc1	0	0	0	+	0
O=S(=O)(c1ccccc1)c1nc(-c2ccccc2)oc1NCc1cccnc1	0	0	0	0	0
COc1ccc(Cl)cc1NC(=O)C1CCN(C(=O)C2CC(=O)N(c3ccc(C)cc3)C2)CC1 (stereo unspecified)	0	0	0	0	0
O=C(c1ccc(Cl)c([N+](=O)[O-])c1)N(Cc1ccco1)C1CCS(=O)(=O)C1 (stereo unspecified)	0	0	0	+	0
OC(COCc1ccccc1)CN1CCCC1 (stereo unspecified)	0	0	0	0	37
Cc1ccc(-c2nc3c(c(=O)[nH]c(=O)n3Cc3ccccc3)n2Cc2ccccc2)o1	0	-	0	0	0
COCCCNCCCOc1ccc(C)cc1Br	0	0	0	+	0
O=[N+]([O-])c1ccc(-c2cn(-c3ccc(Cl)cc3)cn2)cc1	40	-	0	0	0
COc1ccc2cc(C(=O)Nc3ccc(O)cc3)sc(=O)c2c1OC	0	0	0	0	0
SMILES	HNF4A DNA FP	TPT1 inhibitor	Rpn11 block	Myeloid diff MLP	CSN deneddyl inh
CC(=O)c1c(C)[nH]c(C(=O)NNC(=O)COc2ccc(Cl)cc2C)c1C	0	0	0	0	0
CC(C)(C)c1ccc(CNC(=O)c2ccc3c(c2)NC(=O)CO3)cc1	0	0	0	+	0
Oc1ccc(Cl)cc1CNCc1ccc(F)c(F)c1	0	0	0	0	0
Cc1ccc(CNC(=O)c2ccccc2N)cc1	0	0	0	0	0
COCc1ccc(-c2ccc3c(c2)c(C#Cc2ccsc2)c(-c2cc(OC)cc(OC)c2)n3C)cc1	0	-	0	0	0
CCCCOC(=O)c1ccc(-c2ccc(/C=N/NC(=S)NCC)o2)cc1	0	0	0	+	0

Screens as filed in PubChem.
